Results as given in ChEMBL document CHEMBL1154325, “Cytotoxic clerodane diterpenoids from Casearia obliqua” (J Nat Prod, 2009).

Tests used:
[1] = system: HL-60; test: Cytotoxic activity against human HL60 cells after 69 hrs by MTT assay; type: functional, cell-based; details: HL-60, 69 h
Outline: (§1)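 Cells were grown in RPMI 1640 with 10% FBS, 2 mM glutamine, penicillin and streptomycin at 37 °C under 5% CO2, then plated. After 24 h, compounds in DMSO were added at 0.39-25 µg/mL, with doxorubicin at 0.01-0.58 µg/mL as positive control. After 69 h, MTT at 0.5 mg/mL was added for 3 h. Formazan was dissolved in DMSO and read at 595 nm. IC50 came from nonlinear regression.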

[2] = system: HCT-8; test: Cytotoxic activity against human HCT8 cells after 69 hrs by MTT assay; type: functional, cell-based; details: HCT-8, 69 h; outline: as §1
[3] = system: SF-295; test: Cytotoxic activity against human SF295 cells after 69 hrs by MTT assay; type: functional, cell-based; details: SF-295, 69 h; outline: as §1
[4] = system: MDA-MB-435 (Homo sapiens); test: Cytotoxic activity against human MDA-MB-435 cells after 69 hrs by MTT assay; details: MDA-MB-435, 69 h

SMILES | IC50 [1] | IC50 [2] | IC50 [3] | IC50 [4]
C=C/C(C)=C/C[C@]1(C)[C@H]2C[C@H](O)C=C3[C@H](OC(C)=O)O[C@@H](OC(C)=O)[C@@]32[C@H](OC(=O)/C=C/c2ccccc2)C[C@@H]1C | > 5 µM | > 5 µM | > 5 µM | > 5 µM
C=C/C(C)=C/C[C@]1(C)[C@H]2C[C@@H](OC(C)=O)C=C3[C@H](OC(C)=O)O[C@@H](OC(C)=O)[C@@]32[C@H](OC(=O)c2ccc(O)cc2)C[C@@H]1C [CASEOBLIQUIN A] | > 5 µM | > 5 µM | > 5 µM | > 5 µM
COc1cccc2c1C(=O)c1c(O)c3c(c(O)c1C2=O)C[C@@](O)(C(=O)CO)C[C@@H]3O[C@H]1C[C@H](N)[C@H](O)[C@H](C)O1 [DOXORUBICIN] | 0.07 µM | 1.5 µM | 0.75 µM | 0.12 µM
